Laboratory results taken from ChEMBL document CHEMBL5096226, “Structure-Activity Relationship Study of Momordica Saponin II Derivatives as Vaccine Adjuvants” (J Med Chem, 2022).
Active and inactive are the calls of the source.

What was measured:
Format in all cases: functional, organism-based
Mus musculus [1] = assay: Immuno-adjuvant activity in BALB/c mouse assessed as increase in anti-OVA IgG1 antibody in serum at 100 ug, sc administered on day 0, 14 and 28 and measured at 4 weeks in presence of chicken egg ovalbumin by ELISA; conditions: dose 100.0 µg
Method in brief: (§1)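 Female BALB/c mice (8–10 wk, six per group) immunized s.c. with OVA 20 μg ± adjuvant on days 0, 14, 28. Tail-vein serum taken before each dose and 2 wk after the last. ELISA on OVA-coated (0.1 μg/mL) plates in borate saline pH 8.2. Twofold serum dilutions in duplicate, overnight at 4 °C. HRP anti-mouse IgG/subclass applied 4 h, OPD substrate, read at 490 nm. Concentrations from reference-serum standard curves (4-parameter fit).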

Mus musculus [2] = assay: Immuno-adjuvant activity in BALB/c mouse Splenocyte assessed as increase in CD4+ surface expression of PD-1 at 50 ug, sc administered on day 0, 14 and 28 and measured at week 6 post immunization by flow cytometry analysis; conditions: dose 50.0 µg, time 6.0 weeks
Method in brief: (§2)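 Female BALB/c mice (8–10 wk, six per group) given OVA 20 μg s.c. with adjuvant on days 0, 14, 28; spleens taken at week 6. Splenocytes stained with viability dye, Fc-blocked, surface-stained 30 min. For intracellular cytokines, cells stimulated 5 h with leukocyte activation cocktail plus GolgiPlug, then fixed/permeabilized. IL-21 detected with IL-21R Fc chimera. All steps at 4 °C. Read as MFI, mean ± SEM.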

Splenocyte [3] = assay: Immuno-adjuvant activity in BALB/c mouse Splenocyte assessed as increase in CD4+ T cells at 100 ug, sc administered on day 0, 14 and 28 and measured at week 6 post immunization by flow cytometry analysis; conditions: dose 100.0 µg, time 6.0 weeks; method in brief: as §2
Mus musculus [4] = assay: Immuno-adjuvant activity in BALB/c mouse assessed as increase in follicular helper T cells in spleen at 100 ug, sc administered on day 0, 14 and 28 and measured at week 6 post immunization by flow cytometry analysis; conditions: T-cell, dose 100.0 µg, time 6.0 weeks
Method in brief: (§3)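 Female BALB/c mice (8–10 wk, six per group), OVA 20 μg s.c. plus adjuvant on days 0, 14, 28; spleens collected week 6. Single-cell splenocyte suspensions stained and analysed by flow cytometry. TFH gated PD-1+Bcl6+Foxp3−CD4+CD3+, TFR PD-1+Bcl6+Foxp3+CD4+CD3+, dark zone GC B cells CXCR4hiCD86loFas+GL-7+CD19+. Steps at 4 °C. Mean ± SEM; unpaired t tests.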

Mus musculus [5] = assay: Immuno-adjuvant activity in BALB/c mouse assessed as increase in ratio of TFH to TFR cells at 100 ug, sc administered on day 0, 14 and 28 and measured at week 6 post immunization by flow cytometry analysis; conditions: dose 100.0 µg, time 6.0 weeks; method in brief: as §3
Mus musculus [6] = assay: Immuno-adjuvant activity in BALB/c mouse assessed as increase in anti-OVA Ig2a antibody in serum at 100 ug, sc administered on day 0, 14 and 28 and measured at 4 and 6 weeks in presence of chicken egg ovalbumin by ELISA; conditions: dose 100.0 µg, time 4-6 weeks; method in brief: as §1
Splenocyte [7] = assay: Immuno-adjuvant activity in BALB/c mouse Splenocyte assessed as increase in CD8+ T cells at 100 ug, sc administered on day 0, 14 and 28 and measured at week 6 post immunization by flow cytometry analysis; conditions: dose 100.0 µg, time 6.0 weeks; method in brief: as §2
Mus musculus [8] = assay: Immuno-adjuvant activity in BALB/c mouse assessed as increase in anti-OVA IgG antibody in serum at 50 ug, sc administered on day 0, 14 and 28 and measured at 2, 4 and 6 weeks in presence of chicken egg ovalbumin by ELISA; conditions: dose 50.0 µg, time 2-6 weeks; method in brief: as §1
Mus musculus [9] = assay: Immuno-adjuvant activity in BALB/c mouse assessed as increase in IL-4 expressing CD4+ effector T cells in spleen at 100 ug, sc administered on day 0, 14 and 28 and measured at week 6 post immunization by flow cytometry analysis; conditions: T-cell, dose 100.0 µg, time 6.0 weeks; method in brief: as §2
Mus musculus [10] = assay: Immuno-adjuvant activity in BALB/c mouse assessed as increase in IL-21 expressing CD4+ effector T cells in spleen at 100 ug, sc administered on day 0, 14 and 28 and measured at week 6 post immunization by flow cytometry analysis; conditions: T-cell, dose 100.0 µg, time 6.0 weeks; method in brief: as §2
Mus musculus [11] = assay: Immuno-adjuvant activity in BALB/c mouse assessed as increase in CD19+ B cells in spleen at 100 ug, sc administered on day 0, 14 and 28 and measured at week 6 post immunization by flow cytometry analysis; conditions: dose 100.0 µg, time 6.0 weeks; method in brief: as §3
Mus musculus [12] = assay: Immuno-adjuvant activity in BALB/c mouse assessed as reduction in TFR cells in spleen at 100 ug, sc administered on day 0, 14 and 28 and measured at week 6 post immunization by flow cytometry analysis; conditions: dose 100.0 µg, time 6.0 weeks; method in brief: as §3
Mus musculus [13] = assay: Immuno-adjuvant activity in BALB/c mouse assessed as increase in dark zone B cells at 100 ug, sc administered on day 0, 14 and 28 and measured at week 6 post immunization by flow cytometry analysis; conditions: dose 100.0 µg, time 6.0 weeks; method in brief: as §3
Mus musculus [14] = assay: Immuno-adjuvant activity in BALB/c mouse assessed as increase in ratio of TFH to TFR cells at 20 ug, sc administered on day 0, 14 and 28 and measured at week 6 post immunization by flow cytometry analysis; conditions: dose 20.0 µg, time 6.0 weeks; method in brief: as §3
Mus musculus [15] = assay: Immuno-adjuvant activity in BALB/c mouse Splenocyte assessed as increase in CD4+ T cells at 20 ug, sc administered on day 0, 14 and 28 and measured at week 6 post immunization by flow cytometry analysis; conditions: dose 20.0 µg, time 6.0 weeks; method in brief: as §2
Mus musculus [16] = assay: Immuno-adjuvant activity in BALB/c mouse assessed as increase in IL-21 expressing CD4+ effector T cells in spleen at 20 ug, sc administered on day 0, 14 and 28 and measured at week 6 post immunization by flow cytometry analysis; conditions: T-cell, dose 20.0 µg, time 6.0 weeks; method in brief: as §2
Mus musculus [17] = assay: Immuno-adjuvant activity in BALB/c mouse assessed as increase in dark zone B cells at 20 ug, sc administered on day 0, 14 and 28 and measured at week 6 post immunization by flow cytometry analysis; conditions: dose 20.0 µg, time 6.0 weeks; method in brief: as §3
Mus musculus [18] = assay: Immuno-adjuvant activity in BALB/c mouse assessed as increase in CD19+ B cells in spleen at 20 ug, sc administered on day 0, 14 and 28 and measured at week 6 post immunization by flow cytometry analysis; conditions: dose 20.0 µg, time 6.0 weeks; method in brief: as §3
Mus musculus [19] = assay: Immuno-adjuvant activity in BALB/c mouse assessed as increase in anti-OVA IgG antibody in serum at 20 ug, sc administered on day 0, 14 and 28 and measured at 2, 4 and 6 weeks in presence of chicken egg ovalbumin by ELISA; conditions: dose 20.0 µg, time 2-6 weeks; method in brief: as §1
Mus musculus [20] = assay: Immuno-adjuvant activity in BALB/c mouse assessed as increase in anti-OVA Ig2a antibody in serum at 20 ug, sc administered on day 0, 14 and 28 and measured at 4 and 6 weeks in presence of chicken egg ovalbumin by ELISA; conditions: dose 20.0 µg, time 4-6 weeks; method in brief: as §1
Mus musculus [21] = assay: Immuno-adjuvant activity in BALB/c mouse assessed as increase in IL-4 expressing CD4+ effector T cells in spleen at 20 ug, sc administered on day 0, 14 and 28 and measured at week 6 post immunization by flow cytometry analysis; conditions: T-cell, dose 20.0 µg, time 6.0 weeks; method in brief: as §2
Mus musculus [22] = assay: Immuno-adjuvant activity in BALB/c mouse assessed as increase in follicular helper T cells in spleen at 20 ug, sc administered on day 0, 14 and 28 and measured at week 6 post immunization by flow cytometry analysis; conditions: T-cell, dose 20.0 µg, time 6.0 weeks; method in brief: as §3
Mus musculus [23] = assay: Immuno-adjuvant activity in BALB/c mouse Splenocyte assessed as increase in CD8+ T cells at 20 ug, sc administered on day 0, 14 and 28 and measured at week 6 post immunization by flow cytometry analysis; conditions: dose 20.0 µg, time 6.0 weeks; method in brief: as §2
Mus musculus [24] = assay: Immuno-adjuvant activity in BALB/c mouse assessed as increase in anti-OVA IgG2a antibody in serum at 20 ug, sc administered on day 0, 14 and 28 and measured at 2 weeks in presence of chicken egg ovalbumin by ELISA; conditions: dose 20.0 µg; method in brief: as §1
Mus musculus [25] = assay: Immuno-adjuvant activity in BALB/c mouse assessed as reduction in TFR cells in spleen at 20 ug, sc administered on day 0, 14 and 28 and measured at week 6 post immunization by flow cytometry analysis; conditions: dose 20.0 µg, time 6.0 weeks; method in brief: as §3

Measured: Activity

C[C@@H]1O[C@@H](O[C@H]2[C@H](O)[C@@H](C(=O)NCCCCCCCCCCC(=O)OCc3ccccc3)O[C@@H](O[C@H]3CC[C@]4(C)[C@H]5CC=C6[C@@H]7CC(C)(C)CC[C@]7(C(=O)O[C@@H]7O[C@H](C)[C@H](O)[C@H](O)[C@H]7O[C@@H]7O[C@@H](C)[C@H](O[C@@H]8OC[C@@H](O)[C@H](O)[C@H]8O)[C@@H](O[C@@H]8O[C@H](CO)[C@@H](O)[C@H](O[C@@H]9OC[C@@H](O)[C@H](O)[C@H]9O)[C@H]8O)[C@H]7O)[C@H](O)C[C@@]6(C)[C@]5(C)CC[C@H]4[C@]3(C)C=O)[C@@H]2O[C@@H]2O[C@H](CO)[C@H](O)[C@H](O)[C@H]2O)[C@H](O)[C@H](O)[C@H]1O
active: Mus musculus [1] | Mus musculus [2] | Splenocyte [3] | Mus musculus [4] | Mus musculus [5] | Mus musculus [6] | Splenocyte [7] | Mus musculus [8] | Mus musculus [9] | Mus musculus [10] | Mus musculus [11] | Mus musculus [12] | Mus musculus [13]

CC[C@H](C)[C@H](C[C@H](O)CC(=O)O[C@@H]1[C@H](O)[C@@H](O[C@@H]2O[C@@H](C)[C@H](O[C@@H]3OC[C@@H](O)[C@H](O[C@@H]4OC[C@](O)(CO)[C@H]4O)[C@H]3O)[C@@H](O)[C@H]2O)[C@H](OC(=O)[C@]23CCC(C)(C)C[C@H]2C2=CC[C@@H]4[C@@]5(C)CC[C@H](O[C@@H]6O[C@H](C(=O)O)[C@@H](O)[C@H](O[C@@H]7OC[C@@H](O)[C@H](O)[C@H]7O)[C@H]6O[C@@H]6O[C@H](CO)[C@H](O)[C@H](O)[C@H]6O)[C@@](C)(C=O)[C@@H]5CC[C@@]4(C)[C@]2(C)C[C@H]3O)O[C@@H]1C)OC(=O)C[C@@H](O)C[C@H](O[C@@H]1O[C@@H](CO)[C@H](O)[C@H]1O)[C@@H](C)CC
active: Mus musculus [14] | Mus musculus [15] | Mus musculus [16] | Mus musculus [17] | Mus musculus [18] | Mus musculus [19] | Mus musculus [20] | Mus musculus [21] | Mus musculus [22] | Mus musculus [23] | Mus musculus [24] | Mus musculus [25]
